Assay [1] concerns HEL. Description: Cytotoxicity against human HEL cells assessed as reduction in cell viability incubated for 48 hrs by MTT assay. In kind it is functional, cell-based. The gist of the method: (§1)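 MTT viability after 48 h exposure. Cells (1×10^4/well) were allowed 24 h at 37 °C before dosing. Leukemia lines were grown in RPMI and breast lines in high-glucose DMEM, each with 5% FBS under 5% CO2. MTT was added for 4 h, formazan dissolved in DMSO, and absorbance read at 490 nm. Triplicate wells; values averaged over at least 3 independent experiments.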

Assay [2] concerns K562. Description: Cytotoxicity against human K562 cells assessed as reduction in cell viability incubated for 48 hrs by MTT assay. Type of assay: functional, cell-based. Particulars: K562, 48 h. The gist of the method: as §1
Background: Tetrazolium dyes change colour on reduction, which living cells bring about.

Assay [3] deals with MDA-MB-231. Description: Cytotoxicity against human MDA-MB-231 cells assessed as reduction in cell viability incubated for 48 hrs by MTT assay. In kind it is functional, cell-based. Particulars: MDA-MB-231, 48 h. The gist of the method: as §1
The test system of assay [4] is MCF7. Description: Cytotoxicity against human MCF-7 cells assessed as reduction in cell viability incubated for 48 hrs by MTT assay. In kind it is functional, cell-based. To be noted: MCF7, 48 h. The gist of the method: as §1
Assay [5] is described as follows: Inhibition of AKT (unknown origin) by ELISA assay. Also noted: species or system Homo sapiens. The gist of the method: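 Akt kinase activity kit run per the manufacturer's protocol. Akt source was lysate of compound-treated human leukemia HEL cells, purified on a Mono Q anion-exchange column before the kinase measurement. HEL cells were grown in RPMI with 5% FBS at 37 °C and 5% CO2. The value is reported as an IC50.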
(In an ELISA, binding on a coated surface is turned into a signal by an enzyme label.)

Molecules are shown by their SMILES.

With `COc1ccc2cc1Oc1ccc(cc1)C[C@H]1c3cc(c(OC)cc3CCN1C)Oc1c(OC(=O)C=C(C)C)c(OC)cc3c1[C@H](C2)N(C)CC3`, the IC50 in assay [1] is 5.16 µM; in assay [2], 5.39 µM; in assay [3] it was 10.3 µM; in assay [4] it was greater than 100 µM.

Regarding `COc1ccc2cc1Oc1ccc(cc1)C[C@H]1c3cc(c(OC)cc3CCN1C)Oc1c(OC(=O)C3CC3)c(OC)cc3c1[C@H](C2)N(C)CC3`, the IC50 in assay [1] was 21.3 µM; in assay [2], 17.5 µM; in assay [3] it was 13.5 µM; in assay [4] it was greater than 100 µM.

In the case of `COc1ccc2cc1Oc1ccc(cc1)C[C@H]1c3cc(c(OC)cc3CCN1C)Oc1c(OC)c(OC)cc3c1[C@H](C2)N(C)CC3` [FANCHININ], the IC50 in assay [1] was determined as 19.7 µM; in assay [2], 6.43 µM; in assay [3] it was 18.4 µM; in assay [4], 19.6 µM.

As for `COc1ccc2cc1Oc1ccc(cc1)C[C@H]1c3cc(c(OC)cc3CCN1C)Oc1c(OC(=O)c3ccc(Br)cc3)c(OC)cc3c1[C@H](C2)N(C)CC3`, the IC50 in assay [1] was 2.31 µM; in assay [2], 3.06 µM; in assay [3], 5.58 µM; in assay [4], 6.84 µM.

Regarding `COc1ccc2cc1Oc1ccc(cc1)C[C@H]1c3cc(c(OC)cc3CCN1C)Oc1c(OC(=O)/C=C/c3ccccc3)c(OC)cc3c1[C@H](C2)N(C)CC3`, the IC50 is 10.2 µM in assay [1], 9.43 µM in assay [2], 7.9 µM in assay [3] and 16.1 µM in assay [4].

With `COc1ccc2cc1Oc1ccc(cc1)C[C@H]1c3cc(c(OC)cc3CCN1C)Oc1c(OC(=O)C(C)(C)C)c(OC)cc3c1[C@H](C2)N(C)CC3`, the half-inhibitory concentration (IC50) in assay [1] was 3.73 µM; in assay [2], 4.03 µM; in assay [3], 8.56 µM; in assay [4], 7.69 µM.

In the case of `COc1ccc2cc1Oc1ccc(cc1)C[C@H]1c3cc(c(OC)cc3CCN1C)Oc1c(OC(=O)N3c4ccccc4Sc4ccccc43)c(OC)cc3c1[C@H](C2)N(C)CC3`, the IC50 in assay [1] came out at 17.6 µM; in assay [2], 12.4 µM; in assay [3], 10.1 µM; in assay [4], 20.7 µM.

With `COc1ccc2cc1Oc1ccc(cc1)C[C@H]1c3cc(c(OC)cc3CCN1C)Oc1c(OC(=O)CBr)c(OC)cc3c1[C@H](C2)N(C)CC3`, the IC50 in assay [1] was determined as 25.9 µM; in assay [2], 14.3 µM; in assay [3], 17.8 µM; in assay [4] it was 22.1 µM.

For the compound `COc1ccc2cc1Oc1ccc(cc1)C[C@H]1c3cc(c(OC)cc3CCN1C)Oc1c(O)c(OC)cc3c1[C@H](C2)N(C)CC3` [FANGCHINOLINE], the IC50 in assay [1] is 22.7 µM; in assay [2] it was 5.94 µM; in assay [3], 58.6 µM; in assay [4], 17.4 µM; in assay [5], greater than 20 µM.

Consider `CCCCCC(=O)Oc1c(OC)cc2c3c1Oc1cc4c(cc1OC)CCN(C)[C@H]4Cc1ccc(cc1)Oc1cc(ccc1OC)C[C@@H]3N(C)CC2`, for which the IC50 was 21 µM in assay [1], 13.3 µM in assay [2], 11.3 µM in assay [3] and 12 µM in assay [4].

In the case of `COc1ccc2cc1Oc1ccc(cc1)C[C@H]1c3cc(c(OC)cc3CCN1C)Oc1c(OC(=O)c3ccccc3Cl)c(OC)cc3c1[C@H](C2)N(C)CC3`, the half-maximal inhibitory concentration (IC50) in assay [1] stood at 3.22 µM; in assay [2] it was 3.58 µM; in assay [3], 5.41 µM; in assay [4] it was 6.26 µM.

As to `COc1ccc2cc1Oc1ccc(cc1)C[C@H]1c3cc(c(OC)cc3CCN1C)Oc1c(OC(=O)c3c(Cl)cc(Cl)cc3Cl)c(OC)cc3c1[C@H](C2)N(C)CC3`, the IC50 in assay [1] amounted to 7.65 µM; in assay [2], 7.6 µM; in assay [3] it was 23 µM; in assay [4], 18.2 µM.

Regarding `COc1ccc2cc1Oc1ccc(cc1)C[C@H]1c3cc(c(OC)cc3CCN1C)Oc1c(OC(=O)c3cccc(Cl)c3)c(OC)cc3c1[C@H](C2)N(C)CC3`, the IC50 in assay [1] was determined as 4.26 µM; in assay [2] it was 3.79 µM; in assay [3], 8.03 µM; in assay [4], 4.42 µM.

With `COc1ccc2cc1Oc1ccc(cc1)C[C@H]1c3cc(c(OC)cc3CCN1C)Oc1c(OC(=O)N3CCCOC3)c(OC)cc3c1[C@H](C2)N(C)CC3`, the IC50 was found to be 40.2 µM in assay [1], 15.9 µM in assay [2], 15.1 µM in assay [3] and 25.2 µM in assay [4].

On to `COc1ccc2cc1Oc1ccc(cc1)C[C@H]1c3cc(c(OC)cc3CCN1C)Oc1c(OC(=O)c3ccc(Cl)cc3Cl)c(OC)cc3c1[C@H](C2)N(C)CC3`, for which the IC50 in assay [1] is 10.2 µM; in assay [2], 6.11 µM; in assay [3] it was 28 µM; in assay [4] it was greater than 100 µM.

Take `COc1ccc2cc1Oc1ccc(cc1)C[C@H]1c3cc(c(OC)cc3CCN1C)Oc1c(OC(=O)CCCl)c(OC)cc3c1[C@H](C2)N(C)CC3`: the IC50 in assay [1] amounted to 4.84 µM; in assay [2], 6.47 µM; in assay [3], 9.47 µM; in assay [4] it was 18.8 µM.

In the case of `COc1ccc2cc1Oc1ccc(cc1)C[C@H]1c3cc(c(OC)cc3CCN1C)Oc1c(OC(=O)C(Cl)(Cl)Cl)c(OC)cc3c1[C@H](C2)N(C)CC3`, the IC50 turned out to be 3.54 µM in assay [1], 3.3 µM in assay [2], 4.05 µM in assay [3] and 7.14 µM in assay [4].

Regarding `COc1ccc2cc1Oc1ccc(cc1)C[C@H]1c3cc(c(OC)cc3CCN1C)Oc1c(OC(=O)CCl)c(OC)cc3c1[C@H](C2)N(C)CC3`, the IC50 in assay [1] amounted to 10.8 µM; in assay [2], 12.3 µM; in assay [3], 10 µM; in assay [4], 30.1 µM.

Consider `CCN(CC)C(=O)Oc1c(OC)cc2c3c1Oc1cc4c(cc1OC)CCN(C)[C@H]4Cc1ccc(cc1)Oc1cc(ccc1OC)C[C@@H]3N(C)CC2`, for which the IC50 in assay [1] amounted to 2.98 µM; in assay [2], 3.74 µM; in assay [3], 9.04 µM; in assay [4], 23.7 µM.

Take `COc1ccc2cc1Oc1ccc(cc1)C[C@H]1c3cc(c(OC)cc3CCN1C)Oc1c(OC(=O)c3ccc(Cl)c(Cl)c3)c(OC)cc3c1[C@H](C2)N(C)CC3`: the IC50 in assay [1] amounted to 4.56 µM; in assay [2], 8.52 µM; in assay [3], 18.3 µM; in assay [4] it was 10.8 µM.

As to `COc1ccc2cc1Oc1ccc(cc1)C[C@H]1c3cc(c(OC)cc3CCN1C)Oc1c(OC(=O)CCCCl)c(OC)cc3c1[C@H](C2)N(C)CC3`, the IC50 turned out to be 7.86 µM in assay [1], 6.55 µM in assay [2], 8.68 µM in assay [3] and 12.4 µM in assay [4].

As for `C=CCCCCCCCCC(=O)Oc1c(OC)cc2c3c1Oc1cc4c(cc1OC)CCN(C)[C@H]4Cc1ccc(cc1)Oc1cc(ccc1OC)C[C@@H]3N(C)CC2`, the IC50 in assay [1] worked out at 15.7 µM; in assay [2] it was 10.4 µM; in assay [3], 13 µM; in assay [4], 8.57 µM.

`CCN(C)C(=O)Oc1c(OC)cc2c3c1Oc1cc4c(cc1OC)CCN(C)[C@H]4Cc1ccc(cc1)Oc1cc(ccc1OC)C[C@@H]3N(C)CC2`: the IC50 is 3.46 µM in assay [1], 5.89 µM in assay [2], 9.89 µM in assay [3] and 20.6 µM in assay [4].

As to `COc1ccc2cc1Oc1ccc(cc1)C[C@H]1c3cc(c(OC)cc3CCN1C)Oc1c(OC(=O)c3cccc4ccccc34)c(OC)cc3c1[C@H](C2)N(C)CC3`, the IC50 in assay [1] came to 3.46 µM; in assay [2], 4.59 µM; in assay [3], 16.5 µM; in assay [4], 8.19 µM.

Turning to `COc1ccc2cc1Oc1ccc(cc1)C[C@H]1c3cc(c(OC)cc3CCN1C)Oc1c(OC(=O)c3ccc(Cl)cc3)c(OC)cc3c1[C@H](C2)N(C)CC3`, the 50% inhibitory concentration (IC50) in assay [1] was 2.81 µM; in assay [2], 2.8 µM; in assay [3] it was 7.55 µM; in assay [4], 8.63 µM.

For the compound `CC[C@]1(O)C[C@@H]2CN(CCc3c([nH]c4ccccc34)[C@@](C(=O)OC)(c3cc4c(cc3OC)N(C)[C@H]3[C@@](O)(C(=O)OC)[C@H](OC(C)=O)[C@]5(CC)C=CCN6CC[C@]43[C@@H]65)C2)C1` [VINBLASTINE], the IC50 in assay [1] was 16 µM; in assay [2] it was 9.49 µM; in assay [3], 17.7 µM; in assay [4], 37.5 µM.

Consider `C=CC(=O)Oc1c(OC)cc2c3c1Oc1cc4c(cc1OC)CCN(C)[C@H]4Cc1ccc(cc1)Oc1cc(ccc1OC)C[C@@H]3N(C)CC2`, for which the half-maximal inhibitory concentration (IC50) in assay [1] worked out at 4.27 µM; in assay [2], 6.77 µM; in assay [3] it was 5.03 µM; in assay [4], 7.28 µM.

As usually defined, the IC50 is the concentration needed to halve the response being measured.

These data come from ChEMBL document CHEMBL4680131, “Fangchinoline derivatives induce cell cycle arrest and apoptosis in human leukemia cell lines via suppression of the PI3K/AKT and MAPK signaling pathway” (Eur J Med Chem, 2020).
